Bioassay records deposited in PubChem BioAssay by several laboratories.
Htt clearance = compounds clearing mutant huntingtin protein. HeLa Exon1htt(103Q)mCFP, aggregate imaging; zero = plate's median compound well. inhibition, % at 1.5 µM. 47,000 tested, 0.42% active;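 active = inhibition of aggregate fluorescence above about 70%, also judged a hit by eye on the cell image, limit read from the data, passing the limit was not always enough; inconclusive = no rule stated for this call; inactive = not judged a hit on image review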;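 also: cells exposed to compound for three days before fixation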
HEK293 NFkB inh = lowers PMA/ionomycin-induced NF-kB signal in HEK293 cells; HEK-293 NF-kB luciferase reporter, luminescence; inhibition, % at 3 µM; 62,000 tested, 0.21% active;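 active = inhibition above the mean of all tested compounds plus 3 SD, cut at about 40% in these data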;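 also: 0% = stimulated DMSO wells and 100% = 10 µM reference inhibitor 5653914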
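Reagent: PMA plus ionomycin mix as NF-kB-activating stimulus. Assay system: NF-kB luciferase reporter HEK-293 cells. Technique: luminescence from luciferase substrate reagent. Incubation: 1 h compound pre-incubation, 16 h PMA/ionomycin at 37 °C. Benchmarks: DMSO only as uninhibited control, 10 µM reference inhibitor as full inhibition. Repeats: tested once.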
M1 agonist = activates the M1 muscarinic receptor; CHO-M1 cells, Fluo-4 calcium fluorescence, agonist mode; hits give high values; B-score at 10 µM; 64,000 tested, 3% active; AID 626;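 active = fluorescence rise, raw or as B-score row- and column-corrected plate score, outside the 99.7% band of its plate's samples, either direction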
D1 allo mod = allosteric modulators of human D1 dopamine receptor; HEK293 D1, CRE-luciferase, dopamine EC30 potentiation; actives deviate in either direction; 58,000 tested, 5.9% active; AID 641; B-score at 10 µM; P21728;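 active = luminescence count or its row- and column-corrected plate score outside the 99.7% band of the plate's sample wells, on either side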
Target sequence (P21728 whole entry, looked up): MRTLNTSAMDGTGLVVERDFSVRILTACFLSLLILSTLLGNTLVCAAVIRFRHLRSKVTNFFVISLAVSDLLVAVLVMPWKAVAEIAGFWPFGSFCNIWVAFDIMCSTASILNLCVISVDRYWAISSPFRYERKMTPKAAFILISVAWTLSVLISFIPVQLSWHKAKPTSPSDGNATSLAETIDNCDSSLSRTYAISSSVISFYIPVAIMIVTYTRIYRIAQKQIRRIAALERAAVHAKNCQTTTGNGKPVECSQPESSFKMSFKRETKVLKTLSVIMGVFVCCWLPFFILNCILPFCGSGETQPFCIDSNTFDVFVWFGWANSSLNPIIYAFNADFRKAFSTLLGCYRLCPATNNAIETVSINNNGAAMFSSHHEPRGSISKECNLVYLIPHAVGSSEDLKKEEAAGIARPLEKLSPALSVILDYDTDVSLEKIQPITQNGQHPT
M1 antagonist = blocks the rat M1 muscarinic receptor response to acetylcholine | B-score at 10 µM | P08482 | 64,000 tested, 3.4% active | AID 628 | CHO-M1 cells, Fluo-4 calcium, ACh EC80 antagonist mode; hits give low values;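 active = calcium fluorescence response, raw or row-and-column corrected B-score, differing from the plate sample mean either way at a set confidence level, mostly lower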
Jurkat viability = cytotoxicity toward Jurkat cells | Jurkat E6.1 viability, ATP luminescence, 48 h | inhibition, % at 4 µM | 56,000 tested, 1.2% active | AID 463;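 active = inhibition above the mean inhibition of all tested compounds plus 3 SD, cut at about 28% in these data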
M1 ag confirm = rat M1 muscarinic agonism, confirmation; shares compounds with M1 agonist; fluorescence change (max-min) at 10 µM; 1,700 tested, 19% active; AID 1488; CHO-M1 cells, Fluo-4 calcium fluorescence, agonist mode; actives lie on both sides;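 active = fluorescence change differs from the solvent-only DMSO control mean at a set confidence level in both duplicate runs; inconclusive = differs from solvent-only control mean in just one of two runs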;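 also: an EC20 dose of acetylcholine follows compound addition during the same imaging run; raw fluorescence intensity difference in instrument units with no normalization to controls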
M4 agonist ctr = activates rat M4 receptor in counter-screen for M1 agonists | shares compounds with M1 agonist | CHO M4/Gqi5 cells, Fluo-4 calcium fluorescence, agonist mode; actives lie on both sides | fluorescence change (max-min) at 10 µM | 1,700 tested, 9% active | AID 1741;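 active = fluorescence change differing from the plate's solvent-only control wells at 99.7% confidence in both duplicates, whether higher or lower; inconclusive = differs from solvent controls in only one of two duplicates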
Numbers without * were called inactive; ? = inconclusive; . = no result shown. Compounds with a hit are over-represented: about 9.5% of the library has one in this group of screens.

SMILES	Htt clearance	HEK293 NFkB inh	M1 agonist	D1 allo mod	M1 antagonist	Jurkat viability	M1 ag confirm	M4 agonist ctr
CC[n+]1c(P(=O)([O-])c2ccccc2)[nH]c2ccccc21	3.0	.	.	.	.	.	.	.
Cc1cccc(N2CCN(C(=O)C3CCN(S(=O)(=O)c4cccc5cccnc45)CC3)CC2C)c1 (centres undefined)	.	13.7	8.62*	-3.8*	-1.85	5.6	-11.6	?
Cc1ccc(N2C(=O)c3cccc4c(N5CCN(C)CC5)ccc(c34)C2=O)c2cccnc12	11.8	13.7	405*	-0.516	-3.08*	8.1	956*	1220*
CCOC(=O)N1CCC(NC(=O)c2cc3c(=O)n(C)c4ccccc4c3n2C)CC1	62.6	16.4	2.05*	-0.676	6.57e-05	-1.3	?	-25.2
C=CCc1ccc(OCCOCCNCCCC)c(OC)c1	-8.7	.	.	.	.	.	.	.
C=CCn1c(NC(=O)c2ccccc2Cl)c(C#N)c2nc3ccccc3nc21	.	12.3	6.85*	-0.47	-0.973	12.2	30.1	2.63
CC(CN1CCOCC1)OC(=O)c1ccc(Br)cc1 (centres undefined)	.	11.0	33.7*	.	-0.592	-1.1	?	-35.1
COc1ccc(N2CCN(C(=O)CSc3nnnn3-c3ccc4c(c3)OCCO4)CC2)cc1	.	13.9	-3.03*	.	-0.296	9.7	-17.6	?
Cc1ccccc1OCC(O)Cn1c(SC(C)C)nc2c1c(=O)[nH]c(=O)n2C (centres undefined)	.	20.8	6.94*	0.128	-0.764	0.7	-16.5	-27.9
Cc1cc(Nc2ccccc2Br)n2nc(C)nc2n1	.	4.6	-0.738	-0.148	-0.57	-3.8	.	.
COc1ccc2ccccc2c1/C=N/O	.	9.9	5.62*	2.17	-1.27	0.3	?	-70.6*
Cc1ccc(S(=O)(=O)c2cc3c(=O)n4cccc(C)c4nc3n(Cc3ccco3)c2=N)cc1C	.	22.0	0.762	1.6	0.625	2.5	.	.
COc1ccc(CCNc2oc(-c3ccccc3OC)nc2C#N)cc1	6.8	24.7	0.584	0.605	-2.11	0.5	.	.
CCOC(=O)c1ccccc1NC(=O)CN(c1ccccc1)S(=O)(=O)N(C)C	12.7	2.8	0.801	0.881	0	1.2	.	.
COc1ccccc1C(=O)NC(=Nc1nc2ccccc2o1)NC(=O)c1ccccc1OC	-10.3	.	6.44*	.	-0.456	.	?	-50.1
COc1ccccc1Oc1ccc(S(=O)(=O)NCc2ccccn2)cc1	0.3	9.4	12*	-1.34	-0.212	.	?	?
O=C(COc1cccc2ccccc12)N1c2ccccc2CCc2ccccc21	-11.4	.	.	.	.	.	.	.
CCOC(=O)Cc1csc(NC(=O)c2ccc3c(c2)OCO3)n1	-19.2	8.7	-2.35*	-0.491	-1.18	2.3	-20.9	?
COCCOC(=O)C1=C(C)Nc2nc(C)nn2C1c1ccc(F)cc1 (centres undefined)	-36.5	12.2	0.0943	-0.551	-0.412	-2.7	.	.
CCS(=O)(=O)N1CCC(C(=O)NCc2cc(OC)ccc2OC)CC1	-31.8	.	.	.	.	.	.	.
O=C(O)c1ccccc1C(=O)NCc1ccccc1	.	.	1.21	1.53	-0.00331	.	.	.
CCOCCn1c(SCC)nc2c1c(=O)[nH]c(=O)n2C	-157.9	22.2	0.00611	1.6	-0.007	.	.	.
CCOC(=O)c1c(C)[nH]c(C=Nc2ccccc2)c1O	.	22.7	-2.2*	-0.00212	-0.983	5.9	-20.5	-32.7
COc1ccc(-c2ncc3ccccn23)cc1	-51.7	-15.6	0.745	-0.0602	0.421	-4.7	.	.
CCOC(=O)C1CCN(C(c2cc3c(C)ccc(C)c3[nH]c2=O)c2nnnn2C2CCCCC2)CC1 (centres undefined)	-24.9	17.7	2.58*	-1.39	0.0963	1.1	-32.6*	-57.2
SMILES	Htt clearance	HEK293 NFkB inh	M1 agonist	D1 allo mod	M1 antagonist	Jurkat viability	M1 ag confirm	M4 agonist ctr
Cn1c(=O)c(NCCO)c2c3c(cccc31)C(=O)c1ccccc1-2	11.0	18.8	388*	2.38	-13.2*	.	3131*	2588*
CCN1CCN(c2cc(C)c3cc(NC(=O)c4ccc(OC)c(OC)c4)ccc3n2)CC1	26.9	.	.	.	.	.	.	.
CCOC(=O)c1c(CN2CCCCC2)n(C)c2ccc(OC)c(S(=O)(=O)c3ccccc3)c12	.	18.6	0.319	-0.493	1.02	.	.	.
CCOC(=O)c1cccc(NC(=O)CSc2nc3cccnc3n2C)c1	28.3	24.8	3.3*	2.58	-1.12	27.1	0.888	-25.7
CS(=O)(=O)NCCOc1ccc(S(=O)(=O)N2CCCc3ccccc32)cc1	.	19.6	-0.389	0.433	-1.49	3.2	.	.
CCOC(=O)c1ccc(NC(=O)Nc2ccc(OC)c(OC)c2)cc1	-7.5	2.8	7.31*	-1.69	-0.445	1.0	-22.4*	?
O=C(COC(=O)c1ccc(S(=O)(=O)Nc2ccccc2)cc1)NCCN1C(=O)CSC1=O	-30.5	23.6	-0.516	-0.862	-1.03	0.7	.	.
O=C(CC(NS(=O)(=O)c1ccc(Cl)cc1)c1ccco1)NCc1ccco1 (centres undefined)	.	10.3	-2.9*	-0.363	0.0185	1.3	?	-54.7
Cc1onc(-c2ccccc2Cl)c1C(=O)Nc1cccc(-c2nc3ncccn3c2C)c1	.	13.1	3.25*	-1.46	-2.29*	.	?	-61.5
O=c1cc(-c2ccccc2Cl)c2c([nH]1)CCC2	.	-8.7	-1.21	0.192	0.11	-12.3	.	.
COc1ccc(NC(=O)N(CCc2ccccc2)Cc2cc3c(C)cc(C)cc3[nH]c2=O)cc1	12.3	.	.	.	.	.	.	.
COc1ccc(S(=O)(=O)NCCCCNS(=O)(=O)c2ccc(OC)cc2)cc1	66.1	17.1	-4.2*	-0.244	-2.18	-7.4	-19.4	-23.3
Cc1ccc(N(C(C)C(=O)N2CCC(C)CC2)S(C)(=O)=O)cc1C (centres undefined)	52.2	21.0	2.46*	0.0922	-0.159	6.2	-6.68	-14.9
CCOC(=O)CC(=O)CSc1nc2c(c(C)c1C#N)CCC2	0.3	11.7	-2.91*	0.0542	-1.15	-5.1	-7.99	-27
COc1ccc(-c2nnc(SCC(=O)Nc3ccccc3OC)o2)cc1	62.5	-3.3	-0.371	0.123	-0.0704	9.4	.	.
COC(=O)COc1ccc2c(-c3ccc(OC)cc3)cc(=O)oc2c1	2.5	.	.	.	.	.	.	.
COc1ccc(N(CC(=O)NCc2cccs2)S(=O)(=O)c2c(C)n[nH]c2C)cc1	-43.8	-0.5	-0.473	.	-0.0709	0.3	.	.
O=c1[nH]c(Nc2ccccc2)cc2ccccc12	5.2	16.0	5.49*	1.01	-0.371	1.6	?	43.4
Cc1cc(NC(=O)c2ccc3c(c2)OCO3)no1	-31.8	-27.7	0.692	-2.14	0.155	-7.5	.	.
